# Data taken from ChEMBL document CHEMBL5046298, “SAR of Novel 3-Arylisoquinolinones: meta-Substitution on the Aryl Ring Dramatically Enhances Antiproliferative Activity through Binding to Microtubules” (J Med Chem, 2022).
# Calls of active or inactive are those of the source. No cut-off for these calls is given here.
# How the values were obtained:
# [1] = molecular target: T1, Ribosyldihydronicotinamide dehydrogenase [quinone] (Homo sapiens) (UniProt P16083); assay: Inhibition of human recombinant NQO2 at upto 100 uM; details: dose microM <=100
# T1 sequence (whole entry): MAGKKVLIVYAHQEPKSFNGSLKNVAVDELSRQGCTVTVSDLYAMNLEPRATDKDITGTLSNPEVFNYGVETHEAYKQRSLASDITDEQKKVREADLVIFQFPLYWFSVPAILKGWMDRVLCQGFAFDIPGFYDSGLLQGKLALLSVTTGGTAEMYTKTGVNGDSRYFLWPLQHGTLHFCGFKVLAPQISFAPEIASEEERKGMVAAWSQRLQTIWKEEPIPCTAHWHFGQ
# [2] = molecular target: T2, Tubulin (Homo sapiens) (UniProt P68371+Q9H4B7+P0DPH7+P68366+Q13509+Q71U36+P04350+Q3ZCM7+P07437+P68363+Q9BQE3+Q6PEY2+Q13885+Q9BVA1+Q9BUF5); assay: Induction of microtubule disruption in HUVEC cells assessed as shortened microtubules with outer blebbing filled with tubulin at 0.5 to 1 uM incubated for 24 hrs by immunofluorescence based inverted microscopy; assay type: cell-based; details: dose 0.5-1 µM
# In short: (§1)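 HUVECs (2×10^4) adhered overnight on glass slides, no Matrigel. Treated 24 h with 0.5 or 1 μM; colchicine 0.1 μM as positive control. Fixed in 10% formalin, permeabilized with Triton X-100, blocked. Stained with anti-α-tubulin plus Cy5 secondary, phalloidin-Atto 488 for F-actin, and DAPI. Imaged by inverted fluorescence microscopy at 63×. Three independent experiments.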
# [3] = tested on: HepG2; assay: Induction of reversible mitotic arrest in human HepG2 cells assessed as increase in cell population in sub-G0/G1 phase at 2 to 5 uM treated for 24 hrs followed by replacement with fresh medium without compound and further incubated for 24 hrs by PI staining based flow cytometry; assay type: functional; details: dose 2-5 µM
# In short: (§2)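 HepG2 cells (5×10^5 per dish) treated 24 h, then medium replaced with compound-free medium for a further 24 h. Cells then ethanol-fixed and stained with PI/RNase A for 30 min at 37 °C. 10 000 cells analyzed by flow cytometry; phase percentages by Watson model. Compared with control by one-way ANOVA/Dunnett's.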
# [4] = Antiproliferative activity against human THLE-3 cells assessed as inhibition of cell proliferation incubated for 24 hrs followed by 72 hrs of compound-free incubation by Sulforhodamine B assay; assay type: toxicity, cell-based
# In short: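 SRB growth assay: cells seeded overnight (HepG2 3000, SNU423 2000, MDA-MB-231 1500, MCF-7 2500, A549 1000, HCT116 1000, THLE-3 4000 cells/well), then exposed to a concentration range for 96 h, or 24 h followed by 72 h drug-free. DMSO ≤0.3%. TCA fixation, 0.4% SRB staining, OD at 510 nm. Growth % = OD test/OD control ×100. IC50 from four-parameter fit; at least three independent experiments.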
# [5] = tested on: HepG2; assay: Induction of reversible mitotic arrest in human HepG2 cells assessed as restoration of cell population in G0/G1 phase at 2 to 5 uM treated for 24 hrs followed by replacement with fresh medium without compound and further incubated for 24 hrs by PI staining based flow cytometry; assay type: functional; details: dose 2-5 µM; in short: as §2
# [6] = tested on: HUVEC; assay: Disruption of preestablished capillary like tubes in HUVEC cells assessed as formation of short distorted tubes at 1 to 2 uM incubated for 16 hrs by matrigel based bright field microscopic analysis; assay type: functional, cell-based; details: Homo sapiens, dose 1-2 µM
# [7] = tested on: HUVEC; assay: Induction of actin disruption in HUVEC cells assessed as thicker and brighter actin fibers at 0.5 to 1 uM incubated for 24 hrs by phalloidin-Atto 488 staining based inverted microscopy; assay type: cell-based; details: Homo sapiens, dose 0.5-1 µM; in short: as §1
# [8] = tested on: HepG2; assay: Induction of reversible mitotic arrest in human HepG2 cells assessed as restoration of cell population in S phase at 2 to 5 uM treated for 24 hrs followed by replacement with fresh medium without compound and further incubated for 24 hrs by PI staining based flow cytometry; assay type: functional; details: dose 2-5 µM; in short: as §2
# [9] = tested on: SNU-423; assay: Induction of apoptosis in human SNU-423 cells assessed as viable cells at 1 uM incubated for 24 hrs by Annexin V-APC/PI staining based flow cytometry (reference value: 92.7 %); assay type: functional; details: read-out: Activity
# [10] = tested on: HepG2; assay: Induction of cell cycle arrest in human HepG2 cells assessed as decrease in cell proportion at G0/G1 phase at 25 uM measured after 24 hrs by PI staining based flow cytometry; assay type: functional
# [11] = tested on: HepG2; assay: Cytotoxicity against human HepG2 cells assessed as inhibition of colony formation at 0.5 to 1 uM incubated for 14 days by methylene blue staining based clonogenic assay; assay type: functional, cell-based; details: dose 0.5-1 µM, time 14.0 day
# In short: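 Clonogenic survival: HepG2 seeded as single cells at 1000/well and left 10-12 h to adhere. Treated with DMSO or a concentration range for 14 days, with compound added once. Colonies fixed in 70% ethanol, stained with 0.5% methylene blue, and colonies of ≥50 cells counted. Surviving fraction = treated CFE/control CFE. Three independent experiments.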
# [12] = tested on: SNU-423; assay: Induction of apoptosis in human SNU-423 cells assessed as necrotic cells at 1 uM incubated for 24 hrs by Annexin V-APC/PI staining based flow cytometry (reference value: 5.74 %); assay type: functional
# [13] = tested on: SNU-423; assay: Induction of apoptosis in human SNU-423 cells assessed as early apoptotic cells at 1 uM incubated for 24 hrs by Annexin V-APC/PI staining based flow cytometry (reference value: 0.94 %); assay type: functional
# [14] = tested on: HepG2; assay: Induction of reversible mitotic arrest in human HepG2 cells assessed as restoration of cell population in G2/M phase at 2 to 5 uM treated for 24 hrs followed by replacement with fresh medium without compound and further incubated for 24 hrs by PI staining based flow cytometry; assay type: functional; details: dose 2-5 µM; in short: as §2
# [15] = tested on: HepG2; assay: Induction of cell cycle arrest in human HepG2 cells assessed as increase in sub-G0/G1 cell population at 2 uM measured after 24 hrs by PI staining based flow cytometry; assay type: functional
# [16] = tested on: HUVEC; assay: Cytotoxicity against HUVEC cells assessed as reduction in cell proliferation at upto 10 uM incubated for 24 hrs by Sulforhodamine B assay; assay type: toxicity, cell-based; details: human
# In short: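 HUVECs plated without Matrigel at 4000 cells/well, allowed to attach overnight, then exposed to a concentration range for 24 h. Growth read by SRB: TCA fixation, 0.4% SRB dye, OD at 510 nm, expressed as % of DMSO control. Mean ± SEM of three independent experiments.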
# [17] = tested on: SNU-423; assay: Induction of apoptosis in human SNU-423 cells assessed as late apoptotic cells at 0.5 uM incubated for 24 hrs by Annexin V-APC/PI staining based flow cytometry (reference value: 0.83 %); assay type: functional
# [18] = tested on: SNU-423; assay: Induction of apoptosis in human SNU-423 cells assessed as viable cells at 0.5 uM incubated for 24 hrs by Annexin V-APC/PI staining based flow cytometry (reference value: 92.7 %); assay type: functional; details: read-out: Activity
# [19] = tested on: SNU-423; assay: Induction of apoptosis in human SNU-423 cells assessed as early apoptotic cells at 0.5 uM incubated for 24 hrs by Annexin V- APC/PI staining based flow cytometry (reference value: 0.94 %); assay type: functional
# [20] = tested on: HUVEC; assay: Disruption of preestablished capillary like tubes in HUVEC cells assessed as decrease in tube junctions at 1 to 2 uM incubated for 16 hrs by matrigel based bright field microscopic analysis; assay type: functional, cell-based; details: Homo sapiens, dose 1-2 µM
# [21] = tested on: HUVEC; assay: Disruption of preestablished capillary like tubes in HUVEC cells incubated for 16 hrs by matrigel based bright field microscopic analysis; assay type: functional, cell-based; details: Homo sapiens, dose 0.5-10 µM
# [22] = molecular target: T2, Tubulin (Homo sapiens); assay: Inhibition of tubulin (unknown origin) polymerization assessed as reduction in microtubule formation by measuring reduction in absorbance measured every minute for 1 hr in presence of GTP by microplate reader analysis; assay type: protein-complex assay; details: dose 5-20 µM
# In short: (§3)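 Cell-free turbidity assay: purified bovine tubulin diluted to 60 μM in polymerization buffer with 1 mM GTP, mixed on ice with DMSO or test agent (final 5, 10, 20 μM). […] A350 read every 1 min for 60 min at 37 °C; ΔA calculated relative to time zero.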
# [23] = tested on: HUVEC; assay: Antivascular activity against HUVEC cells assessed as inhibition of capillary like tube formation incubated for 16 hrs by matrigel based bright field microscopic analysis; assay type: functional, cell-based; details: Homo sapiens, dose 2.0 µM
# In short: (§4)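 Tube formation: HUVECs (25×10^3 per well) plated onto gelled Matrigel together with DMSO or test agent (0.5, 1, 2 μM or 25 μM). After 16 h, tube networks were examined by bright-field microscopy at 4×. Three independent experiments.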
# [24] = tested on: HUVEC; assay: Disruption of preestablished capillary like tubes in HUVEC cells assessed as rounded and retracted cells at 0.5 to 1 uM incubated for 16 hrs by matrigel based inverted microscopy; details: Homo sapiens, dose 0.5-1 µM
# [25] = tested on: HUVEC; assay: Disruption of preestablished capillary like tubes in HUVEC cells at 25 uM incubated for 16 hrs by matrigel based bright field microscopic analysis; assay type: functional, cell-based; details: Homo sapiens
# [26] = tested on: HUVEC; assay: Antivascular activity against HUVEC cells assessed as inhibition of capillary like tube formation at 25 uM incubated for 16 hrs by matrigel based bright field microscopic analysis; assay type: functional, cell-based; details: Homo sapiens; in short: as §4
# [27] = molecular target: T2, Tubulin (Homo sapiens); assay: Inhibition of tubulin (unknown origin) polymerization assessed as reduction in microtubule formation by measuring reduction in absorbance at 10 uM measured every minute for 1 hr in presence of GTP by microplate reader analysis; assay type: protein-complex assay; in short: as §3
structure (smiles),measurement,setting,value
O=c1[nH]c(-c2cccc(F)c2)cc2cc(F)ccc12,inhibition,[1],inactive
same,Activity,[2],Active
same,Activity,[3],Active
same,IC50 at 24 h,[4],> 25 µM
same,Activity,[5],Active
same,Activity,[6],Active
same,Activity,[7],Active
same,Activity,[8],Active
same,viability at 1 µM,[9],60.4%
same,Activity,[10],Active
same,inhibition,[11],Active
same,Activity,[12],12.1%
same,Activity,[13],15.1%
same,Activity,[14],Active
same,Activity,[15],Active
same,Activity,[16],Non-Toxic
same,Activity,[17],6.47%
same,viability at 0.5 µM,[18],76%
same,Activity,[19],5.95%
same,Activity,[20],Active
same,Activity,[21],Dose-Dependent Effect
same,inhibition,[22],Active
same,Activity,[23],Dose-Dependent Effect
same,Activity,[24],Active
O=c1[nH]c(-c2ccc(F)cc2)cc2cc(F)ccc12,Activity,[25],inactive
same,inhibition,[1],inactive
same,Activity,[26],inactive
COc1ccc(-c2cc3cc(F)ccc3c(=O)[nH]2)cc1,inhibition,[1],inactive
CC(=O)O[C@H]1C(=O)[C@@]2(C)[C@H]([C@H](OC(=O)c3ccccc3)[C@]3(O)C[C@H](OC(=O)[C@H](O)[C@@H](NC(=O)c4ccccc4)c4ccccc4)C(C)=C1C3(C)C)[C@]1(OC(C)=O)CO[C@@H]1C[C@@H]2O,inhibition,[27],inactive
COC(=O)Nc1nc2cc(C(=O)c3cccs3)ccc2[nH]1,inhibition,[27],Active
